Article PMC5814953 (Nucleic Acids Research, 2017)
Ends that are not written are not given here. Peptide text beside a SMILES is read from it. * marks the point of attachment. Biotin = O=C1N[C@H]2[C@H](CS[C@H]2CCCCC(=O)*)N1

How the values were obtained:
[1] = system: Sim3-FLAG; test: Biotinylated peptide pull-down of Sim3-FLAG from yeast cell extract, immunoblot; assay type: binding, Schizosaccharomyces pombe
[2] = system: Ani1; test: 2D 1H ROESY NMR, cis-trans isomerization of NTD peptide by Ani1; assay type: biochemical, Schizosaccharomyces pombe
[3] = system: Ani2; test: 2D 1H ROESY NMR, cis-trans isomerization of NTD peptide by Ani2; assay type: biochemical, Schizosaccharomyces pombe
[4] = 2D 1H ROESY NMR of NTD peptide in the absence of isomerase; assay type: physicochemical; conditions: pH 6.5, 25°C
Summary of the method: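 Synthetic NTD peptide at 2 mM in 20 mM phosphate buffer (90% H2O/10% D2O), pH 6.5, run at 25°C. No isomerase was added; the paired runs contained 0.03 mM bacterially produced Ani1 or Ani2.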

[5] = target: T1, Sim3-His, bacterially purified recombinant Sim3 protein (S. pombe, UniProt Q9USQ4 1-396); test: ITC
T1 sequence (looked up): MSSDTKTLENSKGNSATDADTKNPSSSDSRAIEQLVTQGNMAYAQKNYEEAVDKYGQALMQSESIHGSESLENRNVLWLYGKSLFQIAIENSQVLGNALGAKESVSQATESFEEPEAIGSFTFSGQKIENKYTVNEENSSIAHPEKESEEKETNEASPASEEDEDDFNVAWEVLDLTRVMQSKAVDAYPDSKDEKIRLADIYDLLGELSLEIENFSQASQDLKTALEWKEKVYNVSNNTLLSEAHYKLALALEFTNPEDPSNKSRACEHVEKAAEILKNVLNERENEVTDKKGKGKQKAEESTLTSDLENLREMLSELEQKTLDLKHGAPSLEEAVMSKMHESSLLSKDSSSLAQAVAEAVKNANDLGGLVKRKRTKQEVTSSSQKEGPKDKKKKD

Molecule: CC[C@H](C)[C@H](NC(=O)[C@@H]1CCCN1C(=O)[C@H](CC(=O)O)NC(=O)CNC(=O)[C@@H]1CCCN1C(=O)[C@H](CCC(=O)O)NC(=O)[C@H](C)NC(=O)[C@H](CCSC)NC(=O)[C@H](CC(C)C)NC(=O)[C@H](CO)NC(=O)[C@H](CCCCN)NC(=O)[C@H](CCCCN)NC(=O)[C@H](C)NC(=O)[C@@H](N)CCSC)C(=O)N1CCC[C@H]1C(=O)N[C@@H](CCCNC(=N)N)C(=O)N1CCC[C@H]1C(=O)N[C@@H](CCCNC(=N)N)C(=O)N[C@@H](CCCCN)C(=O)N[C@@H](CCCCN)C(=O)N[C@@H](CCCNC(=N)N)C(=O)N[C@@H](Cc1ccc(O)cc1)C(=O)N[C@@H](CCCNC(=N)N)C(=O)N1CCC[C@H]1C(=O)NCC(=O)N[C@H](C(=O)N[C@H](C(=O)N[C@@H](C)C(=O)N[C@@H](CC(C)C)C(=O)N[C@@H](CCCNC(=N)N)C(=O)N[C@@H](CCCCNC(=O)CCCC[C@@H]1SC[C@@H]2NC(=O)N[C@@H]21)C(=O)O)[C@@H](C)O)[C@@H](C)O [WT SpCENP-A NTD] (H-MAKKSLMAEPGDPIPRPRKKRYRPGTTALRK(Biotin)-OH; N-terminus and C-terminus assumed)
- reduction of Sim3-FLAG interaction ([1]; WT peptide, absence of both ani1 and ani2, vs WT cells (1–0.57)): ~43%
- effect of single null mutation of ani1 or ani2 on Sim3-FLAG binding (in words) ([1]; Δani1 or Δani2 single mutant cell extract, Figure 6B bottom gel): did not grossly affect the binding

Molecule: SLMAEPGDPIPRPR
- cis-trans exchange cross-peaks ([2]; presence of 0.03 mM Ani1, 2 mM peptide, 20 mM phosphate (90% H2O + 10% D2O, pH 6.5), 25°C): two prominent and reproducible exchange cross-peaks corresponding to Ile14 and Arg16
- cross peaks corresponding to P10 or P13 ([2]; presence of Ani1, 2 mM peptide, pH 6.5, 25°C): No cross peaks were found corresponding to P10 or P13
- cis-trans exchange cross-peaks ([3]; presence of 0.03 mM Ani2, 2 mM peptide, 20 mM phosphate (90% H2O + 10% D2O, pH 6.5), 25°C): two prominent and reproducible exchange cross-peaks corresponding to Ile14 and Arg16
- cross peaks corresponding to P10 or P13 ([3]; presence of Ani2, 2 mM peptide, pH 6.5, 25°C): No cross peaks were found corresponding to P10 or P13
- cis-trans exchange cross-peaks ([4]; absence of Ani1 or Ani2, 2 mM peptide, 20 mM phosphate): no cross-peaks were observed
- speed of the cis- and trans-conformational switch ([4]; absence of Ani1 or Ani2, too slow to be detected under the NMR time scale, 2 mM peptide): < 0.1 s⁻¹

Molecule: MAKKSLMAEAGDAIARARKK (peptide, UniProt Q9Y812 1-20, looked up, also: biotinylated, position not given here) [SpCENP-A NTD 4PA peptide (quadruple P-to-A mutations of the GRANT prolines), biotinylated]
- Kd [5]: 4.5 µM
